Measured values reported in ChEMBL document CHEMBL2157866, “Virtual screening and computational optimization for the discovery of covalent prolyl oligopeptidase inhibitors with activity in human cells” (J Med Chem, 2012).

Legend:
[1] = Intrinsic clearance in human liver microsomes at 1 uM after 30 mins by LC-MSD method; type: ADME, Microsome; conditions: read-out: CLH
Summary of the method: (§1)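 Test compound at 1 μM in 0.1 M KH2PO4 pH 7.4 with liver microsomes (0.5618 mg/mL) at 37 °C. Reaction started with NADPH. Aliquots taken at 0, 10, 20 and 30 min and quenched into equal-volume acetonitrile. Samples centrifuged at 9000g, 4 °C, and supernatants analysed by LC-MSD.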

[2] = Half life in human liver microsomes at 1 uM after 30 mins by LC-MSD method; type: ADME, Microsome; summary of the method: as §1
Prolyl endopeptidase FAP = biological target: T1, Prolyl endopeptidase FAP (Homo sapiens, UniProt Q12884); assay: Inhibition at human recombinant FAPalpha
T1 sequence (Q12884 whole entry): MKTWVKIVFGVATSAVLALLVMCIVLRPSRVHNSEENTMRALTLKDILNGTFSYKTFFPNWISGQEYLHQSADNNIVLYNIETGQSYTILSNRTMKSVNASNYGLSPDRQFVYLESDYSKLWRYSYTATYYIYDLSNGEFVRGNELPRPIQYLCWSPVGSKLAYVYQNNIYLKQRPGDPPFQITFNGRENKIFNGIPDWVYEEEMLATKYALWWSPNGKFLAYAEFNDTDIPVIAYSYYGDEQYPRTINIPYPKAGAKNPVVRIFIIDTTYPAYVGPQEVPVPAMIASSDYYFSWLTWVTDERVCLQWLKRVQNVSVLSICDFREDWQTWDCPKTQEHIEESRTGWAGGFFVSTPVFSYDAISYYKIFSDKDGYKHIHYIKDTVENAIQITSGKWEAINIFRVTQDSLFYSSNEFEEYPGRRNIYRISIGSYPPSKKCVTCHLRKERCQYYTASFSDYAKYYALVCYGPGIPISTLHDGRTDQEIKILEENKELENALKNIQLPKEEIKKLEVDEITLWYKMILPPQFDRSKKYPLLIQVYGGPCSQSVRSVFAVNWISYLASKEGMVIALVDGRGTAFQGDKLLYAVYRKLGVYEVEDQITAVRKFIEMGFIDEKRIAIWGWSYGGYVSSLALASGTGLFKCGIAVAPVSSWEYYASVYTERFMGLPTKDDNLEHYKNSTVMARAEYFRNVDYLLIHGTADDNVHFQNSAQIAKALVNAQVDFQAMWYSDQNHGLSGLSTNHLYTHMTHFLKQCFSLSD
Summary of the method: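 Recombinant human FAPα diluted in PBS with 1 mg/mL BSA. Setup as for cell extracts: inhibitor preincubated 5–10 min at room temperature, then Z-Gly-Pro-AMC at 10 μM final. AMC fluorescence (ex/em 360/460 nm) recorded for 30 min at 37 °C.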

[3] = Half life in rat liver microsomes at 1 uM after 30 mins by LC-MSD method; type: ADME, Microsome; summary of the method: as §1
[4] = Intrinsic clearance in rat liver microsomes at 1 uM after 30 mins by LC-MSD method; type: ADME, Microsome; conditions: read-out: CLH; summary of the method: as §1

Structure (SMILES) | microsomal CLint at 1 µM [1] [µL/min/mg] | half-life at 1 µM [2] [min] | IC50 (Prolyl endopeptidase FAP) [µM] | half-life at 1 µM [3] [min] | microsomal CLint at 1 µM [4] [µL/min/mg]
O=C(NCc1ccccc1)c1ccccc1C(=O)N1CCCC1 | 25 | 55 | – | 17 | 83
O=C(NCc1ccccc1)c1ccccc1C(=O)N1CCCCC1 | 89 | 16 | – | 4 | 311
O=C(c1cccc2c1C(=O)N(Cc1ccccc1)C2)N1CCCC1 | 14 | 98 | > 100 | 23 | 62

More lines, now with the values ahead:

microsomal CLint at 1 µM [1] [µL/min/mg] | half-life at 1 µM [2] [min] | IC50 (Prolyl endopeptidase FAP) [µM] | half-life at 1 µM [3] [min] | microsomal CLint at 1 µM [4] [µL/min/mg] | Structure (SMILES)
10 | 134 | – | – | – | N#C[C@@H]1CS[C@H]2C[C@@H](NC(=O)OCc3ccccc3)C(=O)N12
44 | 31 | > 100 | 38 | 37 | N#C[C@@H]1CCCN1C(=O)c1ccccc1C(=O)NCc1ccccc1
13 | 111 | > 100 | 35 | 39 | N#C[C@@H]1CCCN1C(=O)c1cccc2c1C(=O)N(Cc1ccccc1)C2
